Reference: ChEMBL document CHEMBL1122554, “Synthesis and antitumor activity of tropolone derivatives” (1984)
Values after ≈ are worked out from the molar mass of the structure shown.

Columns and labels:
Assay type in all cases: functional
Mus musculus [1] = test: In vivo antitumor activity was measured in mice (P388 leukemia) at dose 100 mg/kg after intraperitoneal administration
In short: (§1)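 Groups of six CDF1 mice were inoculated ip with 10⁶ P388 leukemia cells. Ip drug dosing began 24 h later, given once daily for 1 and 5 days. %T/C = median survival time of the treated group ÷ median survival time of the tumor control group × 100.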

KB = test: In vitro inhibitory activity against growth of KB cells derived from human epidermoid carcinoma of the mouth; conditions: for IC50: Homo sapiens, KB, read-out: ID50 (the source's name)
In short: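 KB human epidermoid carcinoma cells grown at 37 °C in 5% CO2–95% air and seeded at 2100 cells/cm². After 24 h the medium was changed and graded drug (0.3–100 µg/mL) added, two dishes per concentration. After 48 h of exposure, cells were trypsinized and counted by Coulter counter. IC50 was read from a plot of log concentration vs. growth rate (% of control).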

Mus musculus [2] = test: In vivo antitumor activity was measured in mice (P388 leukemia) at dose 400 mg/kg after intraperitoneal administration; in short: as §1
Mus musculus [3] = test: In vivo antitumor activity was measured in mice (P388 leukemia) at dose 200 mg/kg after intraperitoneal administration; in short: as §1
Mus musculus [4] = test: In vivo antitumor activity was measured in mice (P388 leukemia) at dose 50 mg/kg after intraperitoneal administration; in short: as §1
Mus musculus [5] = test: In vivo antitumor activity was measured in mice (P388 leukemia) at dose 5 mg/kg after intraperitoneal administration; in short: as §1
Mus musculus [6] = test: In vivo antitumor activity was measured in mice (P388 leukemia) at dose 2.5 mg/kg after intraperitoneal administration; in short: as §1
Mus musculus [7] = test: In vivo antitumor activity was measured in mice (P388 leukemia) at dose 10 mg/kg after intraperitoneal administration; in short: as §1
Mus musculus [8] = test: In vivo antitumor activity was measured in mice (P388 leukemia) at dose 20 mg/kg after intraperitoneal administration; in short: as §1
Mus musculus [9] = test: In vivo antitumor activity was measured in mice (P388 leukemia) at dose 0.6 mg/kg after intraperitoneal administration; in short: as §1
Mus musculus [10] = test: IIn vivo %T/C was measured in mice (P388 leukemia) at dose 10 mg/kg after intraperitoneal administration; in short: as §1
Mus musculus [11] = test: In vivo antitumor activity was measured in mice (P388 leukemia) at dose 1.3 mg/kg after intraperitoneal administration; in short: as §1
Mus musculus [12] = test: In vivo antitumor activity was measured in mice (P388 leukemia) at dose 0.5 mg/kg after intraperitoneal administration; in short: as §1
Mus musculus [13] = test: In vivo antitumor activity was measured in mice (P388 leukemia) at dose 1 mg/kg after intraperitoneal administration; in short: as §1
Mus musculus [14] = test: In vivo antitumor activity was measured in mice (P388 leukemia) at dose 0.3 mg/kg after intraperitoneal administration; in short: as §1
Mus musculus [15] = test: In vivo antitumor activity was measured in mice (P388 leukemia)at dose 100 mg/kg after intraperitoneal administration
In short: (§2)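 Groups of six CDF1 mice inoculated ip with 10⁶ P388 leukemia cells; ip drug treatment begun 24 h after inoculation, listed dose given once a day for 1 and 5 days. Endpoint: median survival time of treated group divided by that of tumor controls ×100 (% T/C).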

Mus musculus [16] = test: In vivo antitumor activity was measured in mice (P388 leukemia)at dose 200 mg/kg after intraperitoneal administration; in short: as §2

| Compound | T/C (Mus musculus [1]) [%] | ID50 (KB) [nM] | IC50 (KB) [µg/mL] | T/C (Mus musculus [2]) [%] | T/C (Mus musculus [3]) [%] | T/C (Mus musculus [5]) [%] | other results |
| --- | --- | --- | --- | --- | --- | --- | --- |
| CC(C)c1ccc(C(c2ccccc2)c2ccccc2)c(O)c(=O)c1 | 119 | 4200 | 1.4 (≈ 4.24 µM) | – | – | – | – |
| CCOC(c1ccc(OC)cc1)c1ccc(C(C)C)cc(=O)c1O (stereo not given) | – | 1500 | 0.5 (≈ 1.52 µM) | 140 | 128 | – | – |
| CCOC(c1ccc(Cl)cc1)c1ccc(C(C)C)cc(=O)c1O (stereo not given) | 99 | 900 | 0.3 (≈ 0.901 µM) | 0 | 109 | – | – |
| CCOC(/C=C/c1ccccc1)c1ccc(C(C)C)cc(=O)c1O (stereo not given) | 112 | – | – | 0 | 100 | – | – |
| COc1cc(C(C)C)ccc(C2OCCc3ccccc32)c1=O (stereo not given) | 92 | 93000 | 29 (≈ 93.4 µM) | 98 | 94 | – | – |
| COc1cc(C(C)C)cccc1=O | 108 | 278000 | 49.5 (≈ 278 µM) | – | 0 | – | T/C (Mus musculus [4]): 106% |
| Cc1ccc(C(c2ccc(C(C)C)cc(=O)c2O)c2ccc(C(C)C)cc(=O)c2O)cc1 | – | 3400 | 1.5 (≈ 3.48 µM) | – | – | 147 | – |
| COc1ccc(C(c2ccc(C(C)C)cc(=O)c2O)c2ccc(C(C)C)cc(=O)c2O)cc1OC | – | 600 | 0.3 (≈ 0.629 µM) | – | – | 156 | T/C (Mus musculus [6]): 137%; T/C (Mus musculus [7]): 158% |
| CCOC(c1ccccc1)c1ccc(C(C)C)cc(=O)c1O (stereo not given) | 102 | 1000 | 0.3 (≈ 1.01 µM) | 0 | – | – | – |
| COc1c(C2OCCc3ccccc32)ccc(C(C)C)cc1=O (stereo not given) | 93 | 58000 | 18 (≈ 58 µM) | 98 | 88 | – | – |
| CC(C)c1ccc(C(c2ccc(Cl)cc2)c2ccc(C(C)C)cc(=O)c2O)c(O)c(=O)c1 | – | 4400 | 2 (≈ 4.43 µM) | – | – | 141 | – |
| Cc1ccccc1C(c1ccc(C(C)C)cc(=O)c1O)c1ccc(C(C)C)cc(=O)c1O | – | – | – | – | – | 156 | T/C (Mus musculus [8]): 158%; T/C (Mus musculus [6]): 137% |
| O=c1ccccc(C2OCCc3ccccc32)c1O (stereo not given) | 104 | 1600 | 0.5 (≈ 1.97 µM) | 0 | 96 | – | – |
| COc1ccc(C(c2ccc(C(C)C)cc(=O)c2O)c2ccc(C(C)C)cc(=O)c2O)cc1 | – | 1100 | 0.5 (≈ 1.12 µM) | – | – | – | T/C (Mus musculus [9]): 127%; T/C (Mus musculus [6]): 134% |
| COc1ccc(C(c2cc(C(C)C)ccc(=O)c2O)c2cc(C(C)C)ccc(=O)c2O)cc1 | – | 600 | 0.3 (≈ 0.672 µM) | – | – | 156 | – |
| CC(C)c1ccc(Cc2ccccc2)c(O)c(=O)c1 | 94 | 2000 | 0.5 (≈ 1.97 µM) | 88 | – | – | – |
| COc1cccc(C(c2ccc(C(C)C)cc(=O)c2O)c2ccc(C(C)C)cc(=O)c2O)c1 | – | 2400 | 1.1 (≈ 2.46 µM) | – | – | 134 | T/C (Mus musculus [6]): 142%; T/C (Mus musculus [7]): 134% |
| COc1ccccc1C(c1ccc(C(C)C)cc(=O)c1O)c1ccc(C(C)C)cc(=O)c1O | – | – | – | – | – | 151 | T/C (Mus musculus [8]): 0%; T/C (Mus musculus [10]): 162% |
| C/C=C/C(OCC)c1ccc(C(C)C)cc(=O)c1O (stereo not given) | 101 | 4500 | 1.2 (≈ 4.57 µM) | 115 | 116 | – | – |
| CCOC(c1ccc(C)cc1)c1ccc(C(C)C)cc(=O)c1O (stereo not given) | 105 | 9900 | 6.2 (≈ 19.8 µM) | – | 105 | – | – |
| CCOC(c1ccc(N(C)C)cc1)c1ccc(C(C)C)cc(=O)c1O (stereo not given) | – | 1700 | 0.6 (≈ 1.76 µM) | 0 | 128 | – | – |
| CC(C)c1ccc(C(c2ccc(N(C)C)cc2)c2ccc(C(C)C)cc(=O)c2O)c(O)c(=O)c1 | – | 1500 | 0.7 (≈ 1.52 µM) | – | – | 173 | T/C (Mus musculus [7]): 177% |
| CC(C)c1ccc(C2OCCc3ccccc32)c(O)c(=O)c1 (stereo not given) | 127 | 1700 | 0.5 (≈ 1.69 µM) | 108 | 126 | – | T/C (Mus musculus [4]): 128% |
| CC(C)c1ccc(C(c2ccccc2)c2ccc(C(C)C)cc(=O)c2O)c(O)c(=O)c1 | – | 700 | 0.3 (≈ 0.72 µM) | – | – | – | T/C (Mus musculus [11]): 132%; T/C (Mus musculus [6]): 150% |
| COc1cc2c(c(OC)c1OC)-c1ccc(OC)c(=O)cc1[C@@H](NC(C)=O)CC2 [COLCHICINE] | – | 6000 | 2.2 (≈ 5.51 µM) | – | – | – | T/C (Mus musculus [12]): 160%; T/C (Mus musculus [13]): 166%; T/C (Mus musculus [14]): 142% |
| CC(C)c1cccc(=O)c(O)c1 [HINOKITIOL] | – | 3600 | 0.5 (≈ 3.04 µM) | 0 | – | – | T/C (Mus musculus [15]): 100%; T/C (Mus musculus [4]): 103%; T/C (Mus musculus [16]): 62% |
